Experimental data reported in ChEMBL document CHEMBL5058577, “EUbOPEN Chemogenomics Library 2 (Multiplex)” (2022).

Tested on: Fibroblast
Test: Multiplex assay against human fibroblast
Assay type: toxicity, cell-based
Summary of the method: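 Four dyes were applied at seeding to live cells: Hoechst33342, BioTracker Green Microtubule Cytoskeleton Dye, MitoTracker Red and Annexin V Alexa Fluor 680. Imaging after compound addition used a CQ1 microscope at 37°C and 5% CO2. CellPathfinder machine-learning gating then sorted cells into Hoechst high-intensity objects or normal cells, normal cells into healthy, pyknosed or fragmented nuclei, and pyknosed cells into mitotic or apoptotic, with tubulin, mitochondrial-mass and membrane-permeability phenotypes given as per cents of healthy-nucleus cells.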

[1] = 12 h, 1 µM, compound concentration 1 uM, replicate 1
[2] = 12 h, 1 µM, compound concentration 1 uM, replicate 2
[3] = 12 h, 10 µM, compound concentration 10 uM, replicate 1
[4] = 12 h, 10 µM, compound concentration 10 uM, replicate 2
[5] = 24 h, 1 µM, compound concentration 1 uM, replicate 1
[6] = 24 h, 1 µM, compound concentration 1 uM, replicate 2
[7] = 24 h, 10 µM, compound concentration 10 uM, replicate 1
[8] = 24 h, 10 µM, compound concentration 10 uM, replicate 2
[9] = 48 h, 1 µM, compound concentration 1 uM, replicate 1
[10] = 48 h, 1 µM, compound concentration 1 uM, replicate 2
[11] = 48 h, 10 µM, compound concentration 10 uM, replicate 1
[12] = 48 h, 10 µM, compound concentration 10 uM, replicate 2

CCc1nn2c(C)cc(C)nc2c1Cc1ccc(-c2nnc(C3CCNCC3)o2)cc1
Population Apoptotic (%) [1]: 34%
Population Fragmented Nuclei (%) [1]: 17%
Population Healthy Nuclei (%) [1]: 63%
Population Hoechst High Intensity Objects (%) [1]: 2%
Population Membrane Permeable-Phenotype (%) [1]: 2%
Population Mitochondria Different-Phenotype (%) [1]: 5%
Population Mitotic Cells (%) [1]: 65%
Population Normal (%) [1]: 97%
Population Pyknosed Nuclei (%) [1]: 19%
Population Tubulin-Different-Phenotype (%) [1]: 35%
Total Cell Count [1]: 153
Population Apoptotic (%) [2]: 45%
Population Fragmented Nuclei (%) [2]: 19%
Population Healthy Nuclei (%) [2]: 46%
Population Hoechst High Intensity Objects (%) [2]: 6%
Population Mitochondria Different-Phenotype (%) [2]: 13%
Population Mitotic Cells (%) [2]: 54%
Population Normal (%) [2]: 93%
Population Pyknosed Nuclei (%) [2]: 33%
Population Tubulin-Different-Phenotype (%) [2]: 62%
Total Cell Count [2]: 167
Population Apoptotic (%) [3]: 51%
Population Fragmented Nuclei (%) [3]: 19%
Population Healthy Nuclei (%) [3]: 62%
Population Hoechst High Intensity Objects (%) [3]: 5%
Population Membrane Permeable-Phenotype (%) [3]: 0%
Population Mitochondria Different-Phenotype (%) [3]: 19%
Population Mitotic Cells (%) [3]: 48%
Population Normal (%) [3]: 94%
Population Pyknosed Nuclei (%) [3]: 18%
Population Tubulin-Different-Phenotype (%) [3]: 72%
Total Cell Count [3]: 188
Population Apoptotic (%) [4]: 14%
Population Fragmented Nuclei (%) [4]: 38%
Population Healthy Nuclei (%) [4]: 44%
Population Hoechst High Intensity Objects (%) [4]: 3%
Population Membrane Permeable-Phenotype (%) [4]: 5%
Population Mitochondria Different-Phenotype (%) [4]: 14%
Population Mitotic Cells (%) [4]: 85%
Population Normal (%) [4]: 96%
Population Pyknosed Nuclei (%) [4]: 17%
Population Tubulin-Different-Phenotype (%) [4]: 79%
Total Cell Count [4]: 162
Population Apoptotic (%) [5]: 52%
Population Fragmented Nuclei (%) [5]: 17%
Population Healthy Nuclei (%) [5]: 68%
Population Hoechst High Intensity Objects (%) [5]: 1%
Population Membrane Permeable-Phenotype (%) [5]: 0%
Population Mitochondria Different-Phenotype (%) [5]: 3%
Population Mitotic Cells (%) [5]: 47%
Population Normal (%) [5]: 98%
Population Pyknosed Nuclei (%) [5]: 13%
Population Tubulin-Different-Phenotype (%) [5]: 35%
Total Cell Count [5]: 153
Population Apoptotic (%) [6]: 56%
Population Fragmented Nuclei (%) [6]: 26%
Population Healthy Nuclei (%) [6]: 49%
Population Hoechst High Intensity Objects (%) [6]: 7%
Population Membrane Permeable-Phenotype (%) [6]: 6%
Population Mitochondria Different-Phenotype (%) [6]: 15%
Population Mitotic Cells (%) [6]: 43%
Population Normal (%) [6]: 92%
Population Pyknosed Nuclei (%) [6]: 23%
Population Tubulin-Different-Phenotype (%) [6]: 65%
Total Cell Count [6]: 177
Population Apoptotic (%) [7]: 53%
Population Fragmented Nuclei (%) [7]: 17%
Population Healthy Nuclei (%) [7]: 64%
Population Hoechst High Intensity Objects (%) [7]: 9%
Population Membrane Permeable-Phenotype (%) [7]: 0%
Population Mitochondria Different-Phenotype (%) [7]: 22%
Population Mitotic Cells (%) [7]: 46%
Population Normal (%) [7]: 90%
Population Pyknosed Nuclei (%) [7]: 17%
Population Tubulin-Different-Phenotype (%) [7]: 79%
Total Cell Count [7]: 185
Population Apoptotic (%) [8]: 56%
Population Fragmented Nuclei (%) [8]: 40%
Population Healthy Nuclei (%) [8]: 42%
Population Hoechst High Intensity Objects (%) [8]: 3%
Population Membrane Permeable-Phenotype (%) [8]: 11%
Population Mitochondria Different-Phenotype (%) [8]: 16%
Population Mitotic Cells (%) [8]: 44%
Population Normal (%) [8]: 96%
Population Tubulin-Different-Phenotype (%) [8]: 80%
Total Cell Count [8]: 151
Population Apoptotic (%) [9]: 76%
Population Fragmented Nuclei (%) [9]: 21%
Population Healthy Nuclei (%) [9]: 70%
Population Hoechst High Intensity Objects (%) [9]: 4%
Population Membrane Permeable-Phenotype (%) [9]: 1%
Population Mitochondria Different-Phenotype (%) [9]: 2%
Population Mitotic Cells (%) [9]: 23%
Population Normal (%) [9]: 95%
Population Pyknosed Nuclei (%) [9]: 7%
Population Tubulin-Different-Phenotype (%) [9]: 32%
Total Cell Count [9]: 172
Population Apoptotic (%) [10]: 62%
Population Fragmented Nuclei (%) [10]: 30%
Population Healthy Nuclei (%) [10]: 54%
Population Membrane Permeable-Phenotype (%) [10]: 3%
Population Mitochondria Different-Phenotype (%) [10]: 12%
Population Mitotic Cells (%) [10]: 37%
Population Pyknosed Nuclei (%) [10]: 14%
Population Tubulin-Different-Phenotype (%) [10]: 54%
Total Cell Count [10]: 168
Population Apoptotic (%) [11]: 84%
Population Fragmented Nuclei (%) [11]: 23%
Population Healthy Nuclei (%) [11]: 62%
Population Hoechst High Intensity Objects (%) [11]: 9%
Population Membrane Permeable-Phenotype (%) [11]: 0%
Population Mitochondria Different-Phenotype (%) [11]: 16%
Population Mitotic Cells (%) [11]: 15%
Population Normal (%) [11]: 90%
Population Pyknosed Nuclei (%) [11]: 13%
Population Tubulin-Different-Phenotype (%) [11]: 73%
Total Cell Count [11]: 208
Population Apoptotic (%) [12]: 54%
Population Fragmented Nuclei (%) [12]: 45%
Population Healthy Nuclei (%) [12]: 47%
Population Hoechst High Intensity Objects (%) [12]: 2%
Population Membrane Permeable-Phenotype (%) [12]: 2%
Population Mitochondria Different-Phenotype (%) [12]: 17%
Population Mitotic Cells (%) [12]: 45%
Population Normal (%) [12]: 97%
Population Pyknosed Nuclei (%) [12]: 7%
Population Tubulin-Different-Phenotype (%) [12]: 78%
Total Cell Count [12]: 161

N[C@](CC1c2ccccc2Oc2ccccc21)(C(=O)O)[C@H]1C[C@@H]1C(=O)O
Population Apoptotic (%) [1]: 44%
Population Fragmented Nuclei (%) [1]: 12%
Population Healthy Nuclei (%) [1]: 73%
Population Hoechst High Intensity Objects (%) [1]: 4%
Population Membrane Permeable-Phenotype (%) [1]: 0%
Population Mitochondria Different-Phenotype (%) [1]: 1%
Population Mitotic Cells (%) [1]: 56%
Population Normal (%) [1]: 95%
Population Pyknosed Nuclei (%) [1]: 13%
Population Tubulin-Different-Phenotype (%) [1]: 27%
Total Cell Count [1]: 189
Population Apoptotic (%) [2]: 58%
Population Fragmented Nuclei (%) [2]: 18%
Population Healthy Nuclei (%) [2]: 59%
Population Hoechst High Intensity Objects (%) [2]: 1%
Population Membrane Permeable-Phenotype (%) [2]: 7%
Population Mitotic Cells (%) [2]: 41%
Population Normal (%) [2]: 98%
Population Pyknosed Nuclei (%) [2]: 21%
Population Tubulin-Different-Phenotype (%) [2]: 37%
Total Cell Count [2]: 113
Population Apoptotic (%) [3]: 50%
Population Fragmented Nuclei (%) [3]: 13%
Population Healthy Nuclei (%) [3]: 66%
Population Hoechst High Intensity Objects (%) [3]: 1%
Population Membrane Permeable-Phenotype (%) [3]: 2%
Population Mitochondria Different-Phenotype (%) [3]: 2%
Population Mitotic Cells (%) [3]: 50%
Population Normal (%) [3]: 98%
Population Pyknosed Nuclei (%) [3]: 20%
Population Tubulin-Different-Phenotype (%) [3]: 22%
Total Cell Count [3]: 203
Population Apoptotic (%) [4]: 26%
Population Fragmented Nuclei (%) [4]: 20%
Population Healthy Nuclei (%) [4]: 59%
Population Hoechst High Intensity Objects (%) [4]: 7%
Population Membrane Permeable-Phenotype (%) [4]: 0%
Population Mitochondria Different-Phenotype (%) [4]: 7%
Population Mitotic Cells (%) [4]: 73%
Population Normal (%) [4]: 92%
Population Tubulin-Different-Phenotype (%) [4]: 33%
Total Cell Count [4]: 119
Population Apoptotic (%) [5]: 68%
Population Fragmented Nuclei (%) [5]: 12%
Population Healthy Nuclei (%) [5]: 73%
Population Hoechst High Intensity Objects (%) [5]: 2%
Population Membrane Permeable-Phenotype (%) [5]: 2%
Population Mitochondria Different-Phenotype (%) [5]: 2%
Population Mitotic Cells (%) [5]: 32%
Population Normal (%) [5]: 97%
Population Pyknosed Nuclei (%) [5]: 13%
Population Tubulin-Different-Phenotype (%) [5]: 25%
Total Cell Count [5]: 183
Population Apoptotic (%) [6]: 33%
Population Fragmented Nuclei (%) [6]: 27%
Population Healthy Nuclei (%) [6]: 49%
Population Hoechst High Intensity Objects (%) [6]: 4%
Population Membrane Permeable-Phenotype (%) [6]: 6%
Population Mitochondria Different-Phenotype (%) [6]: 1%
Population Mitotic Cells (%) [6]: 66%
Population Normal (%) [6]: 95%
Population Pyknosed Nuclei (%) [6]: 22%
Population Tubulin-Different-Phenotype (%) [6]: 44%
Total Cell Count [6]: 123
Population Apoptotic (%) [7]: 57%
Population Fragmented Nuclei (%) [7]: 10%
Population Healthy Nuclei (%) [7]: 68%
Population Hoechst High Intensity Objects (%) [7]: 1%
Population Membrane Permeable-Phenotype (%) [7]: 1%
Population Mitochondria Different-Phenotype (%) [7]: 3%
Population Mitotic Cells (%) [7]: 42%
Population Normal (%) [7]: 98%
Population Pyknosed Nuclei (%) [7]: 20%
Population Tubulin-Different-Phenotype (%) [7]: 30%
Total Cell Count [7]: 193
Population Apoptotic (%) [8]: 35%
Population Fragmented Nuclei (%) [8]: 18%
Population Healthy Nuclei (%) [8]: 66%
Population Hoechst High Intensity Objects (%) [8]: 2%
Population Mitochondria Different-Phenotype (%) [8]: 4%
Population Mitotic Cells (%) [8]: 64%
Population Normal (%) [8]: 97%
Population Pyknosed Nuclei (%) [8]: 15%
Population Tubulin-Different-Phenotype (%) [8]: 34%
Total Cell Count [8]: 113
Population Apoptotic (%) [9]: 62%
Population Fragmented Nuclei (%) [9]: 17%
Population Healthy Nuclei (%) [9]: 68%
Population Hoechst High Intensity Objects (%) [9]: 2%
Population Membrane Permeable-Phenotype (%) [9]: 0%
Population Mitochondria Different-Phenotype (%) [9]: 2%
Population Mitotic Cells (%) [9]: 37%
Population Normal (%) [9]: 97%
Population Pyknosed Nuclei (%) [9]: 14%
Population Tubulin-Different-Phenotype (%) [9]: 26%
Total Cell Count [9]: 189
Population Apoptotic (%) [10]: 23%
Population Fragmented Nuclei (%) [10]: 36%
Population Healthy Nuclei (%) [10]: 48%
Population Hoechst High Intensity Objects (%) [10]: 8%
Population Membrane Permeable-Phenotype (%) [10]: 9%
Population Mitochondria Different-Phenotype (%) [10]: 5%
Population Mitotic Cells (%) [10]: 76%
Population Normal (%) [10]: 91%
Population Tubulin-Different-Phenotype (%) [10]: 65%
Total Cell Count [10]: 125
Population Apoptotic (%) [11]: 45%
Population Fragmented Nuclei (%) [11]: 14%
Population Healthy Nuclei (%) [11]: 68%
Population Hoechst High Intensity Objects (%) [11]: 5%
Population Membrane Permeable-Phenotype (%) [11]: 1%
Population Mitochondria Different-Phenotype (%) [11]: 2%
Population Mitotic Cells (%) [11]: 54%
Population Normal (%) [11]: 94%
Population Pyknosed Nuclei (%) [11]: 16%
Population Tubulin-Different-Phenotype (%) [11]: 32%
Total Cell Count [11]: 198
Population Apoptotic (%) [12]: 27%
Population Fragmented Nuclei (%) [12]: 27%
Population Healthy Nuclei (%) [12]: 63%
Population Hoechst High Intensity Objects (%) [12]: 3%
Population Membrane Permeable-Phenotype (%) [12]: 2%
Population Mitotic Cells (%) [12]: 72%
Population Normal (%) [12]: 96%
Population Pyknosed Nuclei (%) [12]: 9%
Population Tubulin-Different-Phenotype (%) [12]: 28%
Total Cell Count [12]: 115
